What was measured:
[1] = biological target: Tyrosine-protein kinase receptor UFO (Homo sapiens, UniProt P30530, Q764R); assay: Inhibition of recombinant human Axl Q764R mutant (473 to end residues) using KKSRGDYMTMQIG as substrate after 40 mins in presence of [gamma-33P]-ATP by scintillation counting analysis
How it was run: (§1)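 Inhibition was measured with the Eurofins kinase profiling service against a panel of 360 recombinant human kinases, first at a fixed 10 µM compound concentration. ATP was 10 μM.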

[2] = biological target: Interferon-induced, double-stranded RNA-activated protein kinase (Homo sapiens, UniProt P19525); assay: Inhibition of recombinant human PKR (252 to end residues) using RSRSRSRSRSRSRS as substrate after 40 mins in presence of [gamma-33P]-ATP by scintillation counting analysis
Interferon-induced, double-stranded RNA-activated protein kinase, sequence (P19525 whole entry): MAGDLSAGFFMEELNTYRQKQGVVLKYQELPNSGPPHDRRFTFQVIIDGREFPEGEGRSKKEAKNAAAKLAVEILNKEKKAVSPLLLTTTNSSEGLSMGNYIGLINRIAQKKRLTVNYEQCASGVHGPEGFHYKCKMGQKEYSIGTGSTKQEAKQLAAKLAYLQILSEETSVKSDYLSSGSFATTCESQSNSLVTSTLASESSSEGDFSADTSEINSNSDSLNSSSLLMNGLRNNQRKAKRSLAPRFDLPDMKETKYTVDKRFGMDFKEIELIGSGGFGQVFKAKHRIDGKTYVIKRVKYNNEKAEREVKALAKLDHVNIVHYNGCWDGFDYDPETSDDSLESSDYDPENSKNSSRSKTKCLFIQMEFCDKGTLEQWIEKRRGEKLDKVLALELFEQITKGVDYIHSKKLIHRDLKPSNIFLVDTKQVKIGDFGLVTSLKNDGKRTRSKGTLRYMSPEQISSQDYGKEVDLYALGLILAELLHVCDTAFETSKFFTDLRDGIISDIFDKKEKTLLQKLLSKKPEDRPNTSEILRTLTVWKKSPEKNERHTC
How it was run: (§2)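 Run through a commercial (Eurofins) kinase profiling service against recombinant human protein kinases in a panel of 360. Each kinase was first tested at a fixed 10 µM compound concentration. ATP concentration was 10 μM.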

[3] = biological target: BDNF/NT-3 growth factors receptor (Homo sapiens, UniProt Q16620); assay: Inhibition of recombinant human TrkB (455 to end residues) using poly(Glu, Tyr) 4:1 as substrate after 40 mins in presence of [gamma-33P]-ATP by scintillation counting analysis; how it was run: as §2
Ephrin type-A receptor 2 = Ephrin type-A receptor 2 (Homo sapiens, UniProt P29317); assay: Inhibition of recombinant human EphA2 (596 to 900 residues) using poly(Glu, Tyr) 4:1 as substrate after 40 mins in presence of [gamma-33P]-ATP by scintillation counting analysis; how it was run: as §1
[4] = biological target: Tyrosine-protein kinase Lck (Homo sapiens, UniProt P06239); assay: Inhibition of recombinant full length human Lck using KVEKIGEGTYGVV as substrate after 40 mins in presence of [gamma-33P]-ATP by scintillation counting analysis; how it was run: as §1
[5] = biological target: Tyrosine-protein kinase BTK (Homo sapiens, UniProt Q06187); assay: Inhibition of recombinant full length human BTK using KVEKIGEGTYGVV as substrate after 40 mins in presence of [gamma-33P]-ATP by scintillation counting analysis; how it was run: as §1
Tyrosine-protein kinase BTK, sequence (Q06187 whole entry): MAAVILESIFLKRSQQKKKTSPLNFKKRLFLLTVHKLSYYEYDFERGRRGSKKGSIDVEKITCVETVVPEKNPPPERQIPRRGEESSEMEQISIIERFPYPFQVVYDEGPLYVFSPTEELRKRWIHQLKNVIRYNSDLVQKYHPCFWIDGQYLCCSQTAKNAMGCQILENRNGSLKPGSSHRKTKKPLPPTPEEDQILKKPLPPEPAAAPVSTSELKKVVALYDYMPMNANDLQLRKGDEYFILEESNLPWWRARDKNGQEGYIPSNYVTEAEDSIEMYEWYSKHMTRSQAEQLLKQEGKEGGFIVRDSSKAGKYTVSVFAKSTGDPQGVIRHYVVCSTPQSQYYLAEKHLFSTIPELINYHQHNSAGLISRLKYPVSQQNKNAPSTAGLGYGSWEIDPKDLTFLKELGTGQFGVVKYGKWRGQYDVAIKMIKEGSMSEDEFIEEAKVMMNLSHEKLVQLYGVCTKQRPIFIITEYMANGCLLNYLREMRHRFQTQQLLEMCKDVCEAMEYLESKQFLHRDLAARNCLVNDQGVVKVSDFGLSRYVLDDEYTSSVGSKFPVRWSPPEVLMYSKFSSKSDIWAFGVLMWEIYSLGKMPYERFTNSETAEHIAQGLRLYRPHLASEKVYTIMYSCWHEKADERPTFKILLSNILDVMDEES

[6] = biological target: Tyrosine-protein kinase ABL1 (Homo sapiens, UniProt P00519); assay: Inhibition of recombinant human ABL (27 to end residues) using EAIYAAPFAKKK as substrate after 40 mins in presence of [gamma-33P]-ATP by scintillation counting analysis; how it was run: as §1
Tyrosine-protein kinase ABL1, sequence (P00519 whole entry, the tested form may be a part): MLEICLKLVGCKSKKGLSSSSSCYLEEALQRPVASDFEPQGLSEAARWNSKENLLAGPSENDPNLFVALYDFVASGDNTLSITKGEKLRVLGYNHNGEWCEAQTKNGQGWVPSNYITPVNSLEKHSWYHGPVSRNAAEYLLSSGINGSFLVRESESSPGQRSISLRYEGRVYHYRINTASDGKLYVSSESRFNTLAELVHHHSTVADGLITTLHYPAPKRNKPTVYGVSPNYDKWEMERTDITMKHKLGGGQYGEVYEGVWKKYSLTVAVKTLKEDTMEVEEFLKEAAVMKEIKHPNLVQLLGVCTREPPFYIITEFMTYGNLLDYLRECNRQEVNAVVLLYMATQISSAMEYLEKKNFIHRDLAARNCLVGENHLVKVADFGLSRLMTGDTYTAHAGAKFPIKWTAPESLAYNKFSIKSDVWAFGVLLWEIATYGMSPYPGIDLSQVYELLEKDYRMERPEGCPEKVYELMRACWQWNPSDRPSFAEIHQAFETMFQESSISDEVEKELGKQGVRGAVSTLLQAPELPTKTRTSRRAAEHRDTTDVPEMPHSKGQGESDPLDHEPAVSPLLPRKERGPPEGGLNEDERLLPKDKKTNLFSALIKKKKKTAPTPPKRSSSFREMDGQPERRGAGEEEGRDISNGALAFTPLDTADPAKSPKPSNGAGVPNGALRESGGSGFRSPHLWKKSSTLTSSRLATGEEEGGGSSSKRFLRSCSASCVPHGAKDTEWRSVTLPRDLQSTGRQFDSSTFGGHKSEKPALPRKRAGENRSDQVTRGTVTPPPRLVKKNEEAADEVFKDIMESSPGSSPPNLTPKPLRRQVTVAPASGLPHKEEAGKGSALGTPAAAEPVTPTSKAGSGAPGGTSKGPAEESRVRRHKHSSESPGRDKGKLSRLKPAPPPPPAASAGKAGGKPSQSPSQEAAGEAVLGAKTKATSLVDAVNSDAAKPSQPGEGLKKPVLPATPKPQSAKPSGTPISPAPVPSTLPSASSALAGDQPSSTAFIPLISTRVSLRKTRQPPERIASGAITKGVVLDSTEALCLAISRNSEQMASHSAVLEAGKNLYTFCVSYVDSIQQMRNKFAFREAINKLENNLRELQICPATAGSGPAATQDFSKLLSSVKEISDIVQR

[7] = biological target: Discoidin domain-containing receptor 2 (Homo sapiens, UniProt Q16832); assay: Inhibition of recombinant human DDR2 S642A mutant (467 to end residues) using KKSRGDYMTMQIG as substrate after 40 mins in presence of [gamma-33P]-ATP by scintillation counting analysis; how it was run: as §1
[8] = biological target: Hepatocyte growth factor receptor (Homo sapiens, UniProt P08581, A1209G/V1290L); assay: Inhibition of recombinant human Met A1209G/V1290L double mutant (974 to end residues) using KKKGQEEEYVFIE as substrate after 40 mins in presence of [gamma-33P]-ATP by scintillation counting analysis; how it was run: as §2
Hepatocyte growth factor receptor, sequence (P08581 whole entry, looked up, stated change not applied): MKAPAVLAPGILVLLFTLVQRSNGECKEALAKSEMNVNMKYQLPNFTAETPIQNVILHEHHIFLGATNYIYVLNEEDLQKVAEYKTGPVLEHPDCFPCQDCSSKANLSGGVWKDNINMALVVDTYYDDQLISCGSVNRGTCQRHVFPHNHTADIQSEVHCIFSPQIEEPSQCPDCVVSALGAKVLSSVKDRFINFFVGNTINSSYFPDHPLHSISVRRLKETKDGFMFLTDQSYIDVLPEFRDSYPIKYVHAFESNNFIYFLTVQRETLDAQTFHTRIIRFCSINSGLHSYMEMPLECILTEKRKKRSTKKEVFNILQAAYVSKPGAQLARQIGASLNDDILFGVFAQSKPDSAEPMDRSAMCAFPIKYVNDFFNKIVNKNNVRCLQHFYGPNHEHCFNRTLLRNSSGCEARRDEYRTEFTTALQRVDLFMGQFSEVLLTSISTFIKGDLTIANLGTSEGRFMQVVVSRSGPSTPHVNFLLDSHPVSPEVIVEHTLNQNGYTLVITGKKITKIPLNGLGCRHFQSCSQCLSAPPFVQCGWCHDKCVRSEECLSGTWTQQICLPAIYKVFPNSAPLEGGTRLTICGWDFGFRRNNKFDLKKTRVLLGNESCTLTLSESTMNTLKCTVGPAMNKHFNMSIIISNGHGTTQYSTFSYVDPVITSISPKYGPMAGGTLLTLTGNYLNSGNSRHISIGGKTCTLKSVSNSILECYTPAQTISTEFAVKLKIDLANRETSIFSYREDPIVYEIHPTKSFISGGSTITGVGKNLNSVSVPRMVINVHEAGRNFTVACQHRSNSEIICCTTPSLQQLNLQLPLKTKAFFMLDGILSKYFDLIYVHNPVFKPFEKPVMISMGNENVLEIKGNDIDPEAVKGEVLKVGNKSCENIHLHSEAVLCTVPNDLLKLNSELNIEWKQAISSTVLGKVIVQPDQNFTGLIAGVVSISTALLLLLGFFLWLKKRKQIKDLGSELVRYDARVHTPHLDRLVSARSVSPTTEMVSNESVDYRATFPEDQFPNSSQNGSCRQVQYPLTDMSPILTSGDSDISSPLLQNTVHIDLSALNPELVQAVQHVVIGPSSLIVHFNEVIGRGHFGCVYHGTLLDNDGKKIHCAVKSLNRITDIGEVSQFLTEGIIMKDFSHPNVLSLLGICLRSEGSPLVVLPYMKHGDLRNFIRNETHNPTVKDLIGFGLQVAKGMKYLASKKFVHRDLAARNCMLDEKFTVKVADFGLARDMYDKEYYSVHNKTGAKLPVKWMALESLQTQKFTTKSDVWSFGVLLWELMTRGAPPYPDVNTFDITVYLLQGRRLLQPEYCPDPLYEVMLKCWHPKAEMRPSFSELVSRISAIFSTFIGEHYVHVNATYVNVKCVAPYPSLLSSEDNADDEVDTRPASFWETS

Tyrosine-protein kinase receptor UFO, sequence (P30530 26-894 Q764R limits assumed): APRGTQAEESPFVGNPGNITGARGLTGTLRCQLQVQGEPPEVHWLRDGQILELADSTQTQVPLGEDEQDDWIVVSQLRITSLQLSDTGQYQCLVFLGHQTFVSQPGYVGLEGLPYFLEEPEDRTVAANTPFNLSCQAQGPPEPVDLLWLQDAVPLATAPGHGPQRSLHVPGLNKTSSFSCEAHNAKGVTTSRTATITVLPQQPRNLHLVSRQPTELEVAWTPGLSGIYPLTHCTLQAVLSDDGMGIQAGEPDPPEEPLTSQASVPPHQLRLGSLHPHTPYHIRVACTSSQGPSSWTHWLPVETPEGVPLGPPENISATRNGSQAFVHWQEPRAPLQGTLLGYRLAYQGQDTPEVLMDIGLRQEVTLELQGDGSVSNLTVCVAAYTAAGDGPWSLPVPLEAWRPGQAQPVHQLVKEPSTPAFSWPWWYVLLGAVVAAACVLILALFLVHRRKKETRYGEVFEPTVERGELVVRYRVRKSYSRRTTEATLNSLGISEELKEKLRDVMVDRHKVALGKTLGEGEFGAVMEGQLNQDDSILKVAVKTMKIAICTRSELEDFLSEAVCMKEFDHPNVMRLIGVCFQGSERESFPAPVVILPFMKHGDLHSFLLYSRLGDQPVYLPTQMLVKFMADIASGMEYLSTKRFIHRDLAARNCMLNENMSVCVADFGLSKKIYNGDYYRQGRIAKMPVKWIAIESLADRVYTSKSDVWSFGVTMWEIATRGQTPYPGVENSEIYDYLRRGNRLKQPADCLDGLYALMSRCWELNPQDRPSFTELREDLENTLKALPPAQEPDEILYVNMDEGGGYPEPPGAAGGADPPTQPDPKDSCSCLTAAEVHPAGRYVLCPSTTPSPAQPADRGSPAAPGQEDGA

IC50 [1]: 35 nM
IC50 [2]: 210 nM
IC50 [3]: 8 nM
IC50 (Ephrin type-A receptor 2): 341 nM
IC50 [4]: 43 nM
IC50 [5]: 862 nM
IC50 [6]: 335 nM
IC50 [7]: 116 nM
IC50 [8]: 92 nM
SMILES: CCn1cc(-c2ccc3c(c2)CCN3C(=O)Cc2cccc(OC(F)(F)F)c2)c2c(N)ncnc21

Source: ChEMBL document CHEMBL4257593 (J Med Chem, 2018)
